Results taken from ChEMBL document CHEMBL4613315, “Design of First-in-Class Dual EZH2/HDAC Inhibitor: Biochemical Activity and Biological Evaluation in Cancer Cells” (ACS Med Chem Lett, 2020).
The source made the active and inactive calls. The rule behind the calls is not given here.

Columns and labels:
[1] = target: Histone deacetylase 2 (Homo sapiens, UniProt Q92769)
[2] = target: Histone deacetylase 4 (Homo sapiens, UniProt P56524); assay: Inhibition of human recombinant HDAC4 using AMC-K(TFA)GL as substrate by fluorescence based assay
[3] = target: Histone deacetylase 5 (Homo sapiens, UniProt Q9UQL6); assay: Inhibition of human recombinant HDAC5 using AMC-K(TFA)GL as substrate by fluorescence based assay
[4] = system: U-937; assay: Cell cycle arrest in human U937 cells assessed as subG1 accumulation at 25 uM incubated for 72 hrs by propidium iodide staining based flow cytometry (reference value: 4.9 %); type: functional
[5] = system: U-937; assay: Induction of apoptosis in human U937 cells assessed as late apoptotic cells at 10 uM incubated for 72 hrs by annexin V-FITC staining based flow cytometry (reference value: 0.7 %); type: functional
[6] = system: U-937; assay: Induction of apoptosis in human U937 cells assessed as viable cells at 25 uM incubated for 72 hrs by annexin V-FITC staining based flow cytometry (reference value: 95.4 %); type: functional; conditions: U-937, 72 h, read-out: Activity
[7] = system: U-937; assay: Induction of apoptosis in human U937 cells assessed as early apoptotic cells at 25 uM incubated for 72 hrs by annexin V-FITC staining based flow cytometry (reference value: 3.4 %); type: functional
[8] = system: U-937; assay: Induction of apoptosis in human U937 cells assessed as necrotic cells at 25 uM incubated for 72 hrs by annexin V-FITC staining based flow cytometry (reference value: 0.5 %); type: functional
[9] = Cell cycle arrest in human RH4 cells assessed as G2/M accumulation at 14 uM incubated for 72 hrs by propidium iodide staining based flow cytometry (reference value: 18.9 %); type: functional
[10] = Cell cycle arrest in human RH4 cells assessed as G0/G1 accumulation at 28 uM incubated for 72 hrs by propidium iodide staining based flow cytometry (reference value: 46.2 %); type: functional
[11] = Induction of apoptosis in human RH4 cells assessed as late apoptotic cells at 28 uM incubated for 72 hrs by annexin V-FITC staining based flow cytometry (reference value: 2.1 %); type: functional
[12] = system: U-937; assay: Cell cycle arrest in human U937 cells assessed as increase in subG1 accumulation incubated for 72 hrs by propidium iodide staining based assay; type: functional
[13] = species: Homo sapiens; assay: Cell cycle arrest in human RH4 cells assessed as increase in subG1 accumulation incubated for 72 hrs by propidium iodide staining based assay; type: functional
[14] = system: U-937; assay: Induction of differentiation of human U937 cells assessed as increase in CD11b level at 10 uM incubated for 72 hrs by flow cytometry analysis; type: functional
Procedure, shortened: (§1)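 U937 cells were treated for 72 h at 10 and 25 μM, and surface CD11b expression was measured as a differentiation marker.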

[15] = system: U-937; assay: Induction of differentiation of human U937 cells assessed as increase in CD11b level at 25 uM incubated for 72 hrs by flow cytometry analysis; type: functional
Procedure, shortened: as §1

[16] = system: U-87MG ATCC; assay: Upregulation of E-cadherin levels in human U87 cells at 5 to 25 uM incubated for 24 hrs by Western blot analysis; type: functional, cell-based
Procedure, shortened: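 U87 glioblastoma cells treated 24 h at 5, 10 and 25 μM with DMSO control; E-cadherin and Snail probed by Western blot, tubulin as loading control.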

[17] = system: U-937; assay: Cytotoxicity against human U937 cells assessed as combinational index measured at fraction affected value of 0.68 in presence of vorinostat at 10 uM incubated for 72 hrs by CellTiter-Glo Luminescent cell viability assay; type: functional
Procedure, shortened: (§2)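 Viability after 72 h of single-agent or combined treatment with the HDAC inhibitor (0.05–0.25 μM) and the EZH2 inhibitor. EZH2 inhibitor range: U937 5–25 μM; RH4 10–50 μM. Synergy was assessed by combination index and isobologram analysis.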

[18] = system: U-937; assay: Cytotoxicity against human U937 cells assessed as reduction in cell viability at 25 uM incubated for 72 hrs by CellTiter-Glo Luminescent cell viability assay relative to control; type: functional; conditions: U-937, 72 h
Procedure, shortened: as §2

[19] = Cytotoxicity against human RH4 cells assessed as reduction in cell viability at 50 uM incubated for 72 hrs by CellTiter-Glo Luminescent cell viability assay relative to control; type: functional; conditions: Rh4, 72 h
[20] = Cytotoxicity against human RH4 cells assessed as reduction in cell viability at 50 uM in presence of vorinostat incubated for 72 hrs by CellTiter-Glo Luminescent cell viability assay relative to control; type: functional; conditions: Rh4, 72 h
Procedure, shortened: as §2

[21] = target: T1, Protein deacetylase HDAC6 (Homo sapiens) (UniProt Q9UBN7); assay: Inhibition of HDAC6 in human RH4 cells assessed as acetylated alpha-tubulin level at 50 uM incubated for 96 hrs by Western blot analysis; type: cell-based
T1 sequence (whole entry): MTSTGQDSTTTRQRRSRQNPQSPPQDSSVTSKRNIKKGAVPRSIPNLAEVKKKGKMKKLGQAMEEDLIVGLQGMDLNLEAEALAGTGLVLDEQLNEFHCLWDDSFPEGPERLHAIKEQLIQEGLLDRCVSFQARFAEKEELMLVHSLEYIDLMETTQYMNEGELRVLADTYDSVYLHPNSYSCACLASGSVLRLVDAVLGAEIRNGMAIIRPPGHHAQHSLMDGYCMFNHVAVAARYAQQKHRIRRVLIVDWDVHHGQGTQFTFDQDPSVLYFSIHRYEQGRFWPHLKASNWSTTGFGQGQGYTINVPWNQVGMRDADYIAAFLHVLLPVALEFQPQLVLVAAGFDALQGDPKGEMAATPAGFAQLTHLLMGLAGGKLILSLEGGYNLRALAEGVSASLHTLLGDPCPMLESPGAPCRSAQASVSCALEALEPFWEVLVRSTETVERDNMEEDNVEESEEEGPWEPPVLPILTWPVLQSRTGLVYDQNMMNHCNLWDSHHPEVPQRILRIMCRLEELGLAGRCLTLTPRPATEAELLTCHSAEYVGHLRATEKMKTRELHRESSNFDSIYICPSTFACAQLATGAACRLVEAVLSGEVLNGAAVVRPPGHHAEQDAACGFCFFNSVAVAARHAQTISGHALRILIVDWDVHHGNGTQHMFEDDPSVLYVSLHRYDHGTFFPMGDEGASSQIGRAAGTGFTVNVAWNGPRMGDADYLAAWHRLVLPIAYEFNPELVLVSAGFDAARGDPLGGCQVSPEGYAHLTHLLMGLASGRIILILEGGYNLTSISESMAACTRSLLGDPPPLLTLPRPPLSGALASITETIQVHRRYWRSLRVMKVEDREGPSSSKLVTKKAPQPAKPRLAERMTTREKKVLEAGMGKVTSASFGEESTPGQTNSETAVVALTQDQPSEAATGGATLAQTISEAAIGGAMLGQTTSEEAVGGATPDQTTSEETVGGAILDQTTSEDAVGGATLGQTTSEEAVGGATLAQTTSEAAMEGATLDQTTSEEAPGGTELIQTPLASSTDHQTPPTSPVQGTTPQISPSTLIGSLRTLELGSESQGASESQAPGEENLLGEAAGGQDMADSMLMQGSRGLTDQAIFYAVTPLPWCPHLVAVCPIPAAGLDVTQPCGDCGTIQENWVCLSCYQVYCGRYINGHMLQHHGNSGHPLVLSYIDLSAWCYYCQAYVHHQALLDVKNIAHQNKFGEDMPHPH

Histone deacetylase 2, sequence (Q92769 whole entry): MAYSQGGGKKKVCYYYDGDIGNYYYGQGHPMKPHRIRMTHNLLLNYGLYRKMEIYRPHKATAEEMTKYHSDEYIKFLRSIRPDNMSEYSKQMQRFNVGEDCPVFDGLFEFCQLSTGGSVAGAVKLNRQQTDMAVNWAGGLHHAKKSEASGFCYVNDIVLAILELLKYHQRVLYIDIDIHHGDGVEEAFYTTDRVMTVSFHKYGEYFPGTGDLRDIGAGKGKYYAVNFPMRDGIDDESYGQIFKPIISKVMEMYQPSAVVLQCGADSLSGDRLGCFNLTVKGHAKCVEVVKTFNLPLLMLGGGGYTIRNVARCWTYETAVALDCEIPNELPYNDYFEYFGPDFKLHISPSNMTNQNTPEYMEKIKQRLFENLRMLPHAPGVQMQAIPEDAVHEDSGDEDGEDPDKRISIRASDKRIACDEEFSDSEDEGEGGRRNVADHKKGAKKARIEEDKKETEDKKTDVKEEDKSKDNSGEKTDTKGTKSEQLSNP
Histone deacetylase 5, sequence (Q9UQL6 whole entry): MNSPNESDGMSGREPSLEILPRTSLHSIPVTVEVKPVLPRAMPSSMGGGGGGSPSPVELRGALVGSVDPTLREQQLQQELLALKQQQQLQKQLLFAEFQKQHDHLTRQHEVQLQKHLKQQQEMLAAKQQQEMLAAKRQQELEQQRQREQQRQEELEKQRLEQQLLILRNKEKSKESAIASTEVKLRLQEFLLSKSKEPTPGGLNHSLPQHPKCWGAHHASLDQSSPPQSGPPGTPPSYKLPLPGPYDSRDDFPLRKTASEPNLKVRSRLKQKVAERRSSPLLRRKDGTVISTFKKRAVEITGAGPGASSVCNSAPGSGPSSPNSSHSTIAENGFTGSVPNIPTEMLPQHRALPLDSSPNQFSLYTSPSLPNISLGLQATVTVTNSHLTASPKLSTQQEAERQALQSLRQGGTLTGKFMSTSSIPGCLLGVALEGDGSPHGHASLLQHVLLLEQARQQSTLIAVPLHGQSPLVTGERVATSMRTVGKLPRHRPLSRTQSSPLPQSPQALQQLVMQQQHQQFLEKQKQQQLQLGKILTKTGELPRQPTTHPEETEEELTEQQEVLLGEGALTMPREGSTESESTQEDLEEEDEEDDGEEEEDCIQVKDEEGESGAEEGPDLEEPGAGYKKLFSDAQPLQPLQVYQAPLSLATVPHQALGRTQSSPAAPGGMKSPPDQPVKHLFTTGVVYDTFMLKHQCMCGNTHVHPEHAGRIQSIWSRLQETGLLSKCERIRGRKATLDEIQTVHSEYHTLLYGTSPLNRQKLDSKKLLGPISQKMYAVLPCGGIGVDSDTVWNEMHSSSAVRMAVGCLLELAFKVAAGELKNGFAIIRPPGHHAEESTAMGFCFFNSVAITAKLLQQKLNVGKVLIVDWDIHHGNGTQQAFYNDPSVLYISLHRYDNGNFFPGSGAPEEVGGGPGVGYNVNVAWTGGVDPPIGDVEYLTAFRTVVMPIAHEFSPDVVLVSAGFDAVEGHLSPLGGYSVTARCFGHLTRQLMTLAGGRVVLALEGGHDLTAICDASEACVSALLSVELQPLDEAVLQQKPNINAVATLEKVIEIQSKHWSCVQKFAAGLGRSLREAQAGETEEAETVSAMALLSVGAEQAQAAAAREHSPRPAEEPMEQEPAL
Histone deacetylase 4, sequence (P56524 whole entry): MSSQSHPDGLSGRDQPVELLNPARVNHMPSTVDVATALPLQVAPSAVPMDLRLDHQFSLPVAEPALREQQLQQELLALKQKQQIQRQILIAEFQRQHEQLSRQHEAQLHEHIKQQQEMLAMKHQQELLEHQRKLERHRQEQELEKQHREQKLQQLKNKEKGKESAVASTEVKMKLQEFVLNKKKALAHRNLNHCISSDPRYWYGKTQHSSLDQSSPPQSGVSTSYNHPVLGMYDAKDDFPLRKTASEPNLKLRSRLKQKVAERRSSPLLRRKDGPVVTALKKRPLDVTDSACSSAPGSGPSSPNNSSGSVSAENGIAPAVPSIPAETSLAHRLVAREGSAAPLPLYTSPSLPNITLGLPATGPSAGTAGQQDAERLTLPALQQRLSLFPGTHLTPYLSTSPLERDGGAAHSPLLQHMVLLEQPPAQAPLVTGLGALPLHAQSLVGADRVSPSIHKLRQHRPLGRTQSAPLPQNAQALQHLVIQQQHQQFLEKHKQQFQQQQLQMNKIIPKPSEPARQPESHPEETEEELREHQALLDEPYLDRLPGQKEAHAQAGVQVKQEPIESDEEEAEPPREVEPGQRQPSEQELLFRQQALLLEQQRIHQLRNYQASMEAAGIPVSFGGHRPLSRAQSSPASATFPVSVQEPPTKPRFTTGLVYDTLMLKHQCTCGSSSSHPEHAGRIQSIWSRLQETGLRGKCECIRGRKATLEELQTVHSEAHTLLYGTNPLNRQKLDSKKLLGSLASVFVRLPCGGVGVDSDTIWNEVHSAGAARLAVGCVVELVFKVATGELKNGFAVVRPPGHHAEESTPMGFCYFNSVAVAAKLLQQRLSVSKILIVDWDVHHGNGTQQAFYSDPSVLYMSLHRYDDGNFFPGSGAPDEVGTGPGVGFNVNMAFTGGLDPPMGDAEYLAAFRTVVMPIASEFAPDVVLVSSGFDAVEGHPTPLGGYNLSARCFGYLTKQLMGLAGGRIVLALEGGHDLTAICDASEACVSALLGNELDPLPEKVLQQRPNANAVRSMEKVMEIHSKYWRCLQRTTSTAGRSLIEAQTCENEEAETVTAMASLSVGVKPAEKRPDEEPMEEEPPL

**Q.** With `Cc1cc(C)c(CNC(=O)c2cc(C)n(-c3cccc(NC(=O)CCCCCCC(=O)NO)c3)c2C)c(=O)[nH]1` as the compound, how does the IC50 [1] read?
**A.** Its IC50 is 1.33 µM.

**Q.** What about the IC50 [2] of the same compound?
**A.** The IC50 was 36.8 µM.

**Q.** And the IC50 [3]?
**A.** The IC50 was 16.6 µM.

**Q.** And the Activity [4]?
**A.** Its Activity is 36.1%.

**Q.** And the Activity [5]?
**A.** The Activity was 0.7%.

**Q.** And the viability at 25 µM [6]?
**A.** Its viability at 25 µM is 75%.

**Q.** What about the Activity [7] of the same compound?
**A.** Its Activity is 23.3%.

**Q.** And the Activity [8]?
**A.** Its Activity is 0.3%.

**Q.** And the Activity [9]?
**A.** Its Activity is 16.1%.

**Q.** What about the Activity [10] of the same compound?
**A.** Its Activity is 44.9%.

**Q.** What about the Activity [11] of the same compound?
**A.** Its Activity is 4.4%.

**Q.** What about the Activity [12] of the same compound?
**A.** Its Activity is “Dose-dependent effect”.

**Q.** What about the Activity [13] of the same compound?
**A.** Its Activity is “Dose-dependent effect”.

**Q.** What about the “fold change (FC)” value [14] of the same compound?
**A.** Its value is 2.

**Q.** And the “fold change (FC)” value [15]?
**A.** Its value is 2.7.

**Q.** And the Activity [16]?
**A.** The Activity was “Active”.

**Q.** Which results are given for `Cc1cc(C)c(CNC(=O)c2cc(C)n(-c3ccccc3)c2C)c(=O)[nH]1`?
**A.** CI [17]: 0.14; inhibition at 25 µM [18]: 25%; inhibition at 50 µM [19]: > 30%; inhibition at 50 µM [20]: > 60%; fold change (FC) [21]: 1.4
